# From ChEMBL document CHEMBL1153755, “Convenient synthesis and antimicrobial evaluation of some novel 2-substituted-3-methylbenzofuran derivatives” (2009)
# Tested on: Aspergillus fumigatus
# Assay: Antifungal activity against Aspergillus fumigatus at 100 ug after 24 to 48 hrs by diffusion agar technique
# Format: functional
# Conditions: read-out: IZ
# Method in brief: (§1)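 Fungal isolates (RCMB collection) are seeded into malt extract agar (pH 5.4) and tested by hole-plate diffusion. Each 1 cm well receives 100 μL of a 5 mg/ml DMSO solution, with DMSO as control. Plates sit 1 h at 4 °C, then incubate at 28 °C. Zone diameter is measured after 24-48 h. Terbinafin is the standard.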
row,Compound,zone of inhibition at 100 µg/disc
1,CCO/C=C(\C#N)C(=O)c1oc2ccccc2c1C,19 mm
2,Cc1ccc(N/N=C(\C#N)C(=O)c2oc3ccccc3c2C)cc1,12 mm
3,Cc1c(-c2nc3ccccc3c(=O)o2)oc2ccccc12,8 mm
4,Cc1c(-c2cc(N)n(-c3ccccc3)n2)oc2ccccc12,10 mm
5,Cc1c(C(=O)NNC(=O)c2oc3ccccc3c2C)oc2ccccc12,4 mm
6,Cc1c(C(=O)NN/C=C(\NNC(=O)c2oc3ccccc3c2C)c2ccc(Cl)cc2)oc2ccccc12,10 mm
7,CN(C/C=C/C#CC(C)(C)C)Cc1cccc2ccccc12 [TERBINAFINE],30 mm
8,Cc1c(C(=O)/C(C#N)=N/O)oc2ccccc12,8 mm
9,Cc1c(-c2n[nH]cc2C#N)oc2ccccc12,20 mm

# Tested on: Aspergillus niger
# Assay: Antifungal activity against Aspergillus niger at 100 ug after 24 to 48 hrs by diffusion agar technique
# Format: functional
# Conditions: read-out: IZ
# Method in brief: as §1
row,Compound,zone of inhibition at 100 µg/disc
1,CCO/C=C(\C#N)C(=O)c1oc2ccccc2c1C,18 mm
2,Cc1c(-c2nc3ccccc3c(=O)o2)oc2ccccc12,5 mm
3,Cc1c(-c2cc(N)n(-c3ccccc3)n2)oc2ccccc12,7 mm
4,Cc1c(C(=O)NNC(=O)c2oc3ccccc3c2C)oc2ccccc12,13 mm
5,Cc1c(C(=O)NN/C=C(\NNC(=O)c2oc3ccccc3c2C)c2ccc(Cl)cc2)oc2ccccc12,5 mm
6,CN(C/C=C/C#CC(C)(C)C)Cc1cccc2ccccc12 [TERBINAFINE],25 mm
7,Cc1c(C(=O)/C(C#N)=N/O)oc2ccccc12,12 mm
8,Cc1c(-c2n[nH]cc2C#N)oc2ccccc12,6 mm

# Tested on: Penicillium italicum
# Assay: Antifungal activity against Penicillium italicum at 100 ug after 24 to 48 hrs by diffusion agar technique
# Format: functional
# Conditions: read-out: IZ
# Method in brief: as §1
row,Compound,zone of inhibition at 100 µg/disc
1,CCO/C=C(\C#N)C(=O)c1oc2ccccc2c1C,10 mm
2,Cc1c(C(=O)Nc2ccccc2C(=O)O)oc2ccccc12,13 mm
3,Cc1c(-c2nc3ccccc3c(=O)o2)oc2ccccc12,6 mm
4,Cc1c(C(=O)NNC(=O)c2oc3ccccc3c2C)oc2ccccc12,12 mm
5,CN(C/C=C/C#CC(C)(C)C)Cc1cccc2ccccc12 [TERBINAFINE],20 mm

# Tested on: Syncephalastrum racemosum
# Assay: Antifungal activity against Syncephalastrum racemosum at 100 ug after 24 to 48 hrs by diffusion agar technique
# Format: functional
# Conditions: read-out: IZ
# Method in brief: as §1
row,Compound,zone of inhibition at 100 µg/disc
1,CCO/C=C(\C#N)C(=O)c1oc2ccccc2c1C,22 mm
2,Cc1c(C(=O)Nc2ccccc2C(=O)O)oc2ccccc12,22 mm
3,Cc1c(-c2nc3ccccc3c(=O)o2)oc2ccccc12,18 mm
4,Cc1c(C(=O)NNC(=O)c2oc3ccccc3c2C)oc2ccccc12,18 mm
5,Cc1c(C(=O)NN/C=C(\NNC(=O)c2oc3ccccc3c2C)c2ccc(Cl)cc2)oc2ccccc12,6 mm
6,CN(C/C=C/C#CC(C)(C)C)Cc1cccc2ccccc12 [TERBINAFINE],35 mm
7,Cc1c(-c2n[nH]cc2C#N)oc2ccccc12,30 mm

# Tested on: Candida albicans
# Assay: Antifungal activity against Candida albicans at 100 ug after 24 to 48 hrs by diffusion agar technique
# Format: functional
# Conditions: read-out: IZ
# Method in brief: as §1
row,Compound,zone of inhibition at 100 µg/disc
1,CCO/C=C(\C#N)C(=O)c1oc2ccccc2c1C,10 mm
2,Cc1ccc(N/N=C(\C#N)C(=O)c2oc3ccccc3c2C)cc1,20 mm
3,Cc1c(-c2nc3ccccc3c(=O)o2)oc2ccccc12,7 mm
4,Cc1c(-c2cc(N)n(-c3ccccc3)n2)oc2ccccc12,9 mm
5,Cc1c(C(=O)NNC(=O)c2oc3ccccc3c2C)oc2ccccc12,6 mm
6,CN(C/C=C/C#CC(C)(C)C)Cc1cccc2ccccc12 [TERBINAFINE],30 mm
7,Cc1c(C(=O)/C(C#N)=N/Nc2ccc(Cl)cc2)oc2ccccc12,16 mm
8,Cc1c(C(=O)/C(C#N)=N/O)oc2ccccc12,18 mm
9,Cc1c(-c2n[nH]cc2C#N)oc2ccccc12,12 mm

# Tested on: Staphylococcus aureus
# Assay: Antibacterial activity against Staphylococcus aureus at 100 ug after 24 to 48 hrs by diffusion agar technique
# Format: functional
# Conditions: read-out: IZ
# Method in brief: (§2)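 Hole-plate agar diffusion on nutrient agar (pH 6.2) seeded with the bacterial isolate (RCMB collection). 1 cm wells hold 100 μL of compound at 5 mg/ml in DMSO; DMSO-filled wells serve as controls. Plates are held 1 h at 4 °C, then incubated at 37 °C. Inhibition zone diameter is read after 24-48 h. Amoxicilline is the reference.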
row,Compound,zone of inhibition at 100 µg/disc
1,CCO/C=C(\C#N)C(=O)c1oc2ccccc2c1C,13 mm
2,Cc1c(C(=O)Nc2ccccc2C(=O)O)oc2ccccc12,3 mm
3,CC1(C)S[C@@H]2[C@H](NC(=O)[C@H](N)c3ccc(O)cc3)C(=O)N2[C@H]1C(=O)O [AMOXICILLIN],30 mm
4,Cc1ccc(N/N=C(\C#N)C(=O)c2oc3ccccc3c2C)cc1,4 mm
5,Cc1c(-c2nc3ccccc3c(=O)o2)oc2ccccc12,4 mm
6,Cc1c(-c2cc(N)n(-c3ccccc3)n2)oc2ccccc12,4 mm
7,Cc1c(C(=O)NNC(=O)c2oc3ccccc3c2C)oc2ccccc12,3 mm
8,Cc1c(C(=O)NN/C=C(\NNC(=O)c2oc3ccccc3c2C)c2ccc(Cl)cc2)oc2ccccc12,4 mm
9,Cc1c(C(=O)NN/C=C(\NNC(=O)c2oc3ccccc3c2C)c2ccccc2)oc2ccccc12,15 mm
10,Cc1c(C(=O)/C(C#N)=N/Nc2ccc(Cl)cc2)oc2ccccc12,5 mm
11,Cc1c(C(=O)/C(C#N)=N/O)oc2ccccc12,15 mm
12,Cc1c(-c2n[nH]cc2C#N)oc2ccccc12,10 mm

# Tested on: Pseudomonas aeruginosa
# Assay: Antibacterial activity against Pseudomonas aeruginosa at 100 ug after 24 to 48 hrs by diffusion agar technique
# Format: functional
# Conditions: read-out: IZ
# Method in brief: as §2
row,Compound,zone of inhibition at 100 µg/disc
1,CC1(C)S[C@@H]2[C@H](NC(=O)[C@H](N)c3ccc(O)cc3)C(=O)N2[C@H]1C(=O)O [AMOXICILLIN],20 mm
2,Cc1c(-c2nc3ccccc3c(=O)o2)oc2ccccc12,8 mm
3,Cc1c(C(=O)NN/C=C(\NNC(=O)c2oc3ccccc3c2C)c2ccccc2)oc2ccccc12,6 mm

# Tested on: Bacillus subtilis
# Assay: Antibacterial activity against Bacillus subtilis at 100 ug after 24 to 48 hrs by diffusion agar technique
# Format: functional
# Conditions: read-out: IZ
# Method in brief: as §2
row,Compound,zone of inhibition at 100 µg/disc
1,CCO/C=C(\C#N)C(=O)c1oc2ccccc2c1C,7 mm
2,Cc1c(C(=O)Nc2ccccc2C(=O)O)oc2ccccc12,12 mm
3,CC1(C)S[C@@H]2[C@H](NC(=O)[C@H](N)c3ccc(O)cc3)C(=O)N2[C@H]1C(=O)O [AMOXICILLIN],25 mm
4,Cc1ccc(N/N=C(\C#N)C(=O)c2oc3ccccc3c2C)cc1,6 mm
5,Cc1c(-c2nc3ccccc3c(=O)o2)oc2ccccc12,8 mm
6,Cc1c(-c2cc(N)n(-c3ccccc3)n2)oc2ccccc12,25 mm
7,Cc1c(C(=O)NNC(=O)c2oc3ccccc3c2C)oc2ccccc12,12 mm
8,Cc1c(C(=O)NN/C=C(\NNC(=O)c2oc3ccccc3c2C)c2ccc(Cl)cc2)oc2ccccc12,4 mm
9,Cc1c(C(=O)NN/C=C(\NNC(=O)c2oc3ccccc3c2C)c2ccccc2)oc2ccccc12,14 mm
10,Cc1c(C(=O)/C(C#N)=N/O)oc2ccccc12,20 mm
11,Cc1c(-c2n[nH]cc2C#N)oc2ccccc12,18 mm

# Tested on: Escherichia coli
# Assay: Antibacterial activity against Escherichia coli at 100 ug after 24 to 48 hrs by diffusion agar technique
# Format: functional
# Conditions: read-out: IZ
# Method in brief: as §2
row,Compound,zone of inhibition at 100 µg/disc
1,CC1(C)S[C@@H]2[C@H](NC(=O)[C@H](N)c3ccc(O)cc3)C(=O)N2[C@H]1C(=O)O [AMOXICILLIN],30 mm
2,Cc1c(-c2cc(N)n(-c3ccccc3)n2)oc2ccccc12,5 mm
3,Cc1c(C(=O)NN/C=C(\NNC(=O)c2oc3ccccc3c2C)c2ccc(Cl)cc2)oc2ccccc12,3 mm
4,Cc1c(C(=O)NN/C=C(\NNC(=O)c2oc3ccccc3c2C)c2ccccc2)oc2ccccc12,5 mm
5,Cc1c(C(=O)/C(C#N)=N/O)oc2ccccc12,8 mm

# Tested on: Staphylococcus aureus
# Assay: Antimicrobial activity against Staphylococcus aureus by serial dilution technique
# Format: functional
# Conditions: not given
row,MIC,Compound
1,500 µg/mL,Cc1c(C(=O)NN/C=C(\NNC(=O)c2oc3ccccc3c2C)c2ccccc2)oc2ccccc12

# Tested on: Aspergillus fumigatus
# Assay: Antimicrobial activity against Aspergillus fumigatus by serial dilution technique
# Format: functional
# Conditions: not given
row,MIC,Compound
1,500 µg/mL,Cc1c(C(=O)NN/C=C(\NNC(=O)c2oc3ccccc3c2C)c2ccc(Cl)cc2)oc2ccccc12

# Tested on: Bacillus subtilis
# Assay: Antimicrobial activity against Bacillus subtilis by serial dilution technique
# Format: functional
# Conditions: not given
row,MIC,Compound
1,250 µg/mL,Cc1c(-c2cc(N)n(-c3ccccc3)n2)oc2ccccc12
2,125 µg/mL,Cc1c(C(=O)/C(C#N)=N/O)oc2ccccc12

# Tested on: Candida albicans
# Assay: Antimicrobial activity against Candida albicans by serial dilution technique
# Format: functional
# Conditions: not given
row,MIC,Compound
1,50 µg/mL,Cc1ccc(N/N=C(\C#N)C(=O)c2oc3ccccc3c2C)cc1
2,250 µg/mL,Cc1c(C(=O)/C(C#N)=N/Nc2ccc(Cl)cc2)oc2ccccc12

# Tested on: Aspergillus niger
# Assay: Antimicrobial activity against Aspergillus niger by serial dilution technique
# Format: functional
# Conditions: not given
row,MIC,Compound
1,250 µg/mL,CCO/C=C(\C#N)C(=O)c1oc2ccccc2c1C

# Tested on: Syncephalastrum racemosum
# Assay: Antimicrobial activity against Syncephalastrum racemosum by serial dilution technique
# Format: functional
# Conditions: not given
row,MIC,Compound
1,250 µg/mL,Cc1c(C(=O)Nc2ccccc2C(=O)O)oc2ccccc12
2,250 µg/mL,Cc1c(-c2nc3ccccc3c(=O)o2)oc2ccccc12
3,50 µg/mL,Cc1c(C(=O)NNC(=O)c2oc3ccccc3c2C)oc2ccccc12
4,50 µg/mL,Cc1c(-c2n[nH]cc2C#N)oc2ccccc12

# Tested on: Penicillium italicum
# Assay: Antimicrobial activity against Penicillium italicum by serial dilution technique
# Format: functional
# Conditions: not given
row,MIC,Compound
1,50 µg/mL,Cc1c(C(=O)NNC(=O)c2oc3ccccc3c2C)oc2ccccc12
